Measurements from article PMC3794474 (Journal of medicinal chemistry, 2011).
Where two headings read alike, the source gives them in different places.

Key:
[1] = target: T1, rat α1β2γ2L type GABAA receptors expressed in Xenopus laevis oocytes (Rattus norvegicus, UniProt P62813+P63138); format: cell-based; conditions: 2 µM GABA; for Potentiation, steroids 1 and 6a directly compared on the same oocyte (Figure 4): 1 and 10 µM compound, 6 to 7 oocytes; for oocyte electrophysiology, ratio of currents in presence/absence of compound: ± SEM, N ≥ 4
Summary of the method: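 Rat α1β2γ2L GABAA receptors expressed in Xenopus oocytes with whole-cell recording. Currents with test compound plus 2 µM GABA were expressed as a ratio to 2 µM GABA alone, with at least four oocytes per compound. Direct gating used 10 µM compound without GABA, given as a ratio to the 2 µM GABA current. In the within-oocyte comparison, 1 or 10 µM compound was co-applied with 2 µM GABA and averaged over 6–7 oocytes.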

[2] = tested on: BALB/C mice; assay: Anesthesia; format: in vivo, mouse; conditions: tail vein injection
[3] = tested on: tadpole; conditions: read-out: Tadpole LRR EC50; ± SEM; cited from earlier work
[4] = tested on: tadpole; conditions: read-out: Tadpole LSR EC50; ± SEM; None = all animals had a swimming response at 10 µM of the test compound; cited from earlier work
[5] = target: picrotoxin binding site on GABAA receptors; conditions: read-out: IC50, inhibition of [35S]-TBPS binding; ± SEM; cited from earlier work
[6] = target: T1, rat α1β2γ2L type GABAA receptors expressed in Xenopus laevis oocytes; conditions: 2 µM GABA, ± SEM, cited from earlier work
[7] = tested on: tadpole; assay: Tadpole loss of righting reflex; format: in vivo; conditions: read-out: Tadpole LRR EC50; ± SEM, N = 10 or more animals at each of five or more concentrations
[8] = tested on: tadpole; assay: Tadpole loss of swimming reflex; format: in vivo; conditions: ± SEM, None = all animals had a swimming response at 10 µM of the test compound

In the case of `CC(=O)[C@H]1CC[C@H]2[C@@H]3CC[C@H]4C[C@H](O)CC[C@]4(C)[C@H]3C(=O)C[C@]12C` [Compound 1, (3α,5α)-3-hydroxypregnane-11,20-dione], the “Potentiation, steroids 1 and 6a directly compared on the same oocyte (Figure 4)” value [1] is reported as “potentiate to the same level”, the “Anesthetic effect in mice” value ([2]; 8 mg/kg, 22.5% 2-hydroxypropyl-β-cyclodextrin) is reported as “very brief anesthesia” and the “Onset of loss of righting reflex” value ([2]; mice, 16 mg/kg) is reported as “immediate loss of righting reflex”. For the same compound, the “Recovery period from initial return of leg movement to righting and walking” value ([2]; mice, 16 mg/kg) was 1 to 2 min, the EC50 [3] was 1.12 ± 0.14 µM and the EC50 [4] was 5.48 ± 0.11 µM.
In the case of `CC(=O)C1=CC[C@H]2[C@@H]3CC[C@H]4C[C@H](O)CC[C@]4(C)[C@H]3C(=O)C[C@]12C` [Compound 2, (3α,5α)-3-hydroxypregn-16-ene-11,20-dione], the IC50 [5] is listed as 2.22 µM, the “oocyte electrophysiology, ratio of currents in presence/absence of compound” value ([6]; 0.1 µM compound) is listed as 0.94 ± 0.04 and the “oocyte electrophysiology, ratio of currents in presence/absence of compound” value ([6]; 1 µM compound) is listed as 0.97 ± 0.05. The “oocyte electrophysiology, ratio of currents in presence/absence of compound” value ([6]; 10 µM compound) was 1.87 ± 0.14 and the EC50 [3] was greater than 10 µM.
In the case of `C[C@]12CC[C@@H](O)C[C@@H]1CC[C@@H]1[C@@H]2C(=O)C[C@]2(C)C(C=O)=CC[C@@H]12` [Compound 5a, (3α,5α)-3-Hydroxy-11-oxoandrost-16-ene-17-carboxaldehyde], the EC50 [7] is reported as roughly 3 µM and the “Tadpole LSR EC50” value [8] is reported as “None”.
For `C[C@]12CC[C@@H](O)C[C@@H]1CC[C@H]1[C@@H]3CC[C@H](C=O)[C@@]3(C)CC(=O)[C@@H]12` [Compound 5b, (3α,5α,17β)-3-Hydroxy-11-oxoandrostane-17-carboxaldehyde], the “Tadpole LSR EC50” value [8] was “None”.
For `C[C@]12CC[C@@H](O)C[C@@H]1CC[C@@H]1[C@@H]2C(=O)C[C@]2(C)/C(=C\C#N)CC[C@@H]12` [Compound 6a, [3α,5α,17(20)Z]-3-Hydroxy-11-oxopregn-17(20)-ene-21-nitrile], the “Potentiation, steroids 1 and 6a directly compared on the same oocyte (Figure 4)” value [1] was “potentiate to the same level”, the “Time to loss of movement and righting reflex (onset)” value ([2]; mice, 8 mg/kg) was 10 to 25 s and the “Onset of loss of righting reflex” value ([2]; mice, 16 mg/kg) was “immediate loss of righting reflex”.
With `C/C(C#N)=C1\CC[C@H]2[C@@H]3CC[C@H]4C[C@H](O)CC[C@]4(C)[C@H]3C(=O)C[C@]12C` [Compound 6c, [3α,5α,17(20)Z]-3-Hydroxy-11-oxopregn-17(20)-ene-20-carbonitrile] the EC50 ([8]; read-out: Tadpole LSR EC50) was less than 10 µM.
In the case of “(3α,5α)-3-Hydroxy-11-oxopregnan-21-carbonitrile [Compound 5c]”, the “oocyte electrophysiology, ratio of currents in presence/absence of compound” value ([1]; 0.1 µM compound) is reported as 0.91 ± 0.03, the “oocyte electrophysiology, ratio of currents in presence/absence of compound” value ([1]; 1 µM compound) is reported as 1.13 ± 0.08 and the “oocyte electrophysiology, ratio of currents in presence/absence of compound” value ([1]; 10 µM compound) is reported as 4.67 ± 0.14. The EC50 [7] was 3.58 ± 1.59 µM and the “Tadpole LSR EC50” value [8] was “None”.
